Experimental findings from ChEMBL document CHEMBL5150051, “Identification and Characterization of a Novel Indoleamine 2,3-Dioxygenase 1 Protein Degrader for Glioblastoma” (J Med Chem, 2022) are described below.

The target in the experiment is Protein cereblon/Indoleamine 2,3-dioxygenase 1 (Homo sapiens, UniProt P14902+Q96SW2). Kind of experiment: Protac activity at IDO1/CRBN in IFNgamma-stimulated human U87 cells assessed as IDO1 degradation at 10 uM measured after 24 hrs by Western blotting analysis relative to control. It counts as cell-based. The procedure, abridged:
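U87 GBM cells primed with human IFNγ 50 ng/mL for 24 h, then exposed to PROTAC at 10 μM for 24 h. Lysates run on western blot; IDO1 bands quantified by densitometry and expressed as percent of normalized IDO1 protein level.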

Sequence of Protein cereblon/Indoleamine 2,3-dioxygenase 1 (P14902 whole entry, looked up): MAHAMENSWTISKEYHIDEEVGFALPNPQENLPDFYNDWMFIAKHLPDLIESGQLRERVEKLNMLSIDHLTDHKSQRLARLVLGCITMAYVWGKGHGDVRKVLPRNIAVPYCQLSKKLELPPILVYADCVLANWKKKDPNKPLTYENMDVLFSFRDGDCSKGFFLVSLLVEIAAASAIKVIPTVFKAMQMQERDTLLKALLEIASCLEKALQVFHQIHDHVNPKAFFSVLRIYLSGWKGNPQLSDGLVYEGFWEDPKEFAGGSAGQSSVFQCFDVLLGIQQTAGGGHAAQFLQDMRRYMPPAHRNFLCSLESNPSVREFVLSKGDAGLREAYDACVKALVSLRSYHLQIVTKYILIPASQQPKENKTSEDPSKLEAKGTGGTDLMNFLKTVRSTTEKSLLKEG
Sequence of Protein cereblon/Indoleamine 2,3-dioxygenase 1 (Q96SW2 whole entry, looked up): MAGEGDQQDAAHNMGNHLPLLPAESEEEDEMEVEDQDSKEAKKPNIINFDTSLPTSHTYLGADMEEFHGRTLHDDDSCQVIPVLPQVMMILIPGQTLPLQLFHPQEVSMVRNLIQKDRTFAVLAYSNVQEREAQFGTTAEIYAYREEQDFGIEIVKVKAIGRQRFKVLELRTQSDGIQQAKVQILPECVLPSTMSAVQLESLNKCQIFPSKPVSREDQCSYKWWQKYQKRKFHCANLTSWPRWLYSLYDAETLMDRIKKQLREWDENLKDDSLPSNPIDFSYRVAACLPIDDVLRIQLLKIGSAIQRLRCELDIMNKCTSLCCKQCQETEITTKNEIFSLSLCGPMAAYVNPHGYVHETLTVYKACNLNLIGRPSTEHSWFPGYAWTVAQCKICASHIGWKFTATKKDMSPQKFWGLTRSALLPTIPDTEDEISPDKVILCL

Regarding `C[C@@H](C(=O)Nc1ccc(Cl)c(OCCOCCOCCOCCNC(=O)COc2cccc3c2C(=O)N(C2CCC(=O)NC2=O)C3=O)c1)[C@H]1CC[C@@H](c2ccnc3ccc(F)cc32)CC1` (some centres not stated), the Activity is 0%.
With `C[C@@H](C(=O)Nc1ccc(OC2CCN(CCCOCCOc3cccc4c3C(=O)N(C3CCC(=O)NC3=O)C4=O)CC2)cc1)[C@H]1CC[C@@H](c2ccnc3ccc(F)cc32)CC1` (some centres not stated) the figure was 0%.
With `C[C@@H](C(=O)Nc1ccc(OC2CN(C(=O)CCOCCNC(=O)COc3cccc4c3C(=O)N(C3CCC(=O)NC3=O)C4=O)C2)cc1)[C@H]1CC[C@@H](c2ccnc3ccc(F)cc32)CC1` (some centres not stated) the figure was 86%; with `C[C@@H](C(=O)Nc1ccc(OCCOCCOCCOCCOCCOCCNc2cccc3c2C(=O)N(C2CCC(=O)NC2=O)C3=O)cc1)[C@H]1CC[C@@H](c2ccnc3ccc(F)cc32)CC1` (some centres not stated), 0%.
For `C[C@@H](C(=O)Nc1ccc(OCCOCCOCCOCCNc2cccc3c2C(=O)N(C2CCC(=O)NC2=O)C3=O)cc1)[C@H]1CC[C@@H](c2ccnc3ccc(F)cc32)CC1` (some centres not stated), the Activity is 0%.
`C[C@@H](C(=O)Nc1ccc(OCCCCNc2cccc3c2C(=O)N(C2CCC(=O)NC2=O)C3=O)cc1)[C@H]1CC[C@@H](c2ccnc3ccc(F)cc32)CC1` (some centres not stated): the Activity was found to be 0%.
The same measure for `C[C@@H](C(=O)Nc1ccc(OCCCCNC(=O)COc2cccc3c2C(=O)N(C2CCC(=O)NC2=O)C3=O)cc1)[C@H]1CC[C@@H](c2ccnc3ccc(F)cc32)CC1` (some centres not stated): 10%; for `C[C@@H](C(=O)Nc1ccc(OC2CCN(C(=O)CCOCCOCCNC(=O)COc3cccc4c3C(=O)N(C3CCC(=O)NC3=O)C4=O)CC2)cc1)[C@H]1CC[C@@H](c2ccnc3ccc(F)cc32)CC1` (some centres not stated): 81%; for `C[C@@H](C(=O)Nc1ccc(OC2CCN(C(=O)CCOCCOCCOc3cccc4c3C(=O)N(C3CCC(=O)NC3=O)C4=O)CC2)cc1)[C@H]1CC[C@@H](c2ccnc3ccc(F)cc32)CC1` (some centres not stated): 80%.
The same measure for `C[C@@H](C(=O)Nc1ccc(Cl)c(OCCCNC(=O)COc2cccc3c2C(=O)N(C2CCC(=O)NC2=O)C3=O)c1)[C@H]1CC[C@@H](c2ccnc3ccc(F)cc32)CC1` (some centres not stated): 67%.
The same measure for `C[C@@H](C(=O)Nc1ccc(Cl)c(OCCCOc2cccc3c2C(=O)N(C2CCC(=O)NC2=O)C3=O)c1)[C@H]1CC[C@@H](c2ccnc3ccc(F)cc32)CC1` (some centres not stated): 49%.
Take `C[C@@H](C(=O)Nc1ccc(OC2CCN(CCCOCCOCCNC(=O)COc3cccc4c3C(=O)N(C3CCC(=O)NC3=O)C4=O)CC2)cc1)[C@H]1CC[C@@H](c2ccnc3ccc(F)cc32)CC1` (some centres not stated): the Activity turned out to be 33%.
With `C[C@@H](C(=O)Nc1ccc(Cl)c(OCCOCCOCCOCCOCCNc2cccc3c2C(=O)N(C2CCC(=O)NC2=O)C3=O)c1)[C@H]1CC[C@@H](c2ccnc3ccc(F)cc32)CC1` (some centres not stated) the figure was 0%.
The same measure for `C[C@@H](C(=O)Nc1ccc(Cl)c(OCCOCCOCCOc2cccc3c2C(=O)N(C2CCC(=O)NC2=O)C3=O)c1)[C@H]1CC[C@@H](c2ccnc3ccc(F)cc32)CC1` (some centres not stated): 88%; for `C[C@@H](C(=O)Nc1ccc(Cl)c(OCCOCCOCCOCCOCCOCCNc2cccc3c2C(=O)N(C2CCC(=O)NC2=O)C3=O)c1)[C@H]1CC[C@@H](c2ccnc3ccc(F)cc32)CC1` (some centres not stated): 0%; for `C[C@@H](C(=O)Nc1ccc(OCCOCCOCCOCCOCCOCCOc2cccc3c2C(=O)N(C2CCC(=O)NC2=O)C3=O)cc1)[C@H]1CC[C@@H](c2ccnc3ccc(F)cc32)CC1` (some centres not stated): 0%.
In the case of `C[C@@H](C(=O)Nc1ccc(OCCOCCOCCOCCNC(=O)COc2cccc3c2C(=O)N(C2CCC(=O)NC2=O)C3=O)cc1)[C@H]1CC[C@@H](c2ccnc3ccc(F)cc32)CC1` (some centres not stated), the Activity came to 0%.
For the compound `C[C@@H](C(=O)Nc1ccc(OCCOCCOCCNc2cccc3c2C(=O)N(C2CCC(=O)NC2=O)C3=O)cc1)[C@H]1CC[C@@H](c2ccnc3ccc(F)cc32)CC1` (some centres not stated), the Activity came out at 77%.
With `C[C@@H](C(=O)Nc1ccc(Cl)c(OCCCCCCNC(=O)COc2cccc3c2C(=O)N(C2CCC(=O)NC2=O)C3=O)c1)[C@H]1CC[C@@H](c2ccnc3ccc(F)cc32)CC1` (some centres not stated) the figure was 0%; with `C[C@@H](C(=O)Nc1ccc(OC2CN(C(=O)CCOCCOc3cccc4c3C(=O)N(C3CCC(=O)NC3=O)C4=O)C2)cc1)[C@H]1CC[C@@H](c2ccnc3ccc(F)cc32)CC1` (some centres not stated), 86%.
The same measure for `C[C@@H](C(=O)Nc1ccc(Cl)c(OCCOCCOCCOCCOCCOCCNC(=O)COc2cccc3c2C(=O)N(C2CCC(=O)NC2=O)C3=O)c1)[C@H]1CC[C@@H](c2ccnc3ccc(F)cc32)CC1` (some centres not stated): 0%.
With `C[C@@H](C(=O)Nc1ccc(Cl)c(OCCCCCCCCCNc2cccc3c2C(=O)N(C2CCC(=O)NC2=O)C3=O)c1)[C@H]1CC[C@@H](c2ccnc3ccc(F)cc32)CC1` (some centres not stated) the figure was 0%; with `C[C@@H](C(=O)Nc1ccc(OCCOCCOCCOc2cccc3c2C(=O)N(C2CCC(=O)NC2=O)C3=O)cc1)[C@H]1CC[C@@H](c2ccnc3ccc(F)cc32)CC1` (some centres not stated), 94%; with `C[C@@H](C(=O)Nc1ccc(OCCOCCNC(=O)COc2cccc3c2C(=O)N(C2CCC(=O)NC2=O)C3=O)cc1)[C@H]1CC[C@@H](c2ccnc3ccc(F)cc32)CC1` (some centres not stated), 48%.
Take `C[C@@H](C(=O)Nc1ccc(Cl)c(OCCOCCOCCOCCOCCOCCOc2cccc3c2C(=O)N(C2CCC(=O)NC2=O)C3=O)c1)[C@H]1CC[C@@H](c2ccnc3ccc(F)cc32)CC1` (some centres not stated): the Activity is 0%.
On to `C[C@@H](C(=O)Nc1ccc(Cl)c(OCCOCCOCCNc2cccc3c2C(=O)N(C2CCC(=O)NC2=O)C3=O)c1)[C@H]1CC[C@@H](c2ccnc3ccc(F)cc32)CC1` (some centres not stated), for which the Activity stood at 71%.
The same measure for `C[C@@H](C(=O)Nc1ccc(Cl)c(OCCCCCCOc2cccc3c2C(=O)N(C2CCC(=O)NC2=O)C3=O)c1)[C@H]1CC[C@@H](c2ccnc3ccc(F)cc32)CC1` (some centres not stated): 0%.
The same measure for `C[C@@H](C(=O)Nc1ccc(OC2CCN(CCCOCCOCCOc3cccc4c3C(=O)N(C3CCC(=O)NC3=O)C4=O)CC2)cc1)[C@H]1CC[C@@H](c2ccnc3ccc(F)cc32)CC1` (some centres not stated): 0%.
The same measure for `C[C@@H](C(=O)Nc1ccc(OCCOCCOCCOCCOCCOCCNC(=O)COc2cccc3c2C(=O)N(C2CCC(=O)NC2=O)C3=O)cc1)[C@H]1CC[C@@H](c2ccnc3ccc(F)cc32)CC1` (some centres not stated): 46%; for `C[C@@H](C(=O)Nc1ccc(Cl)c(OCCOCCNC(=O)COc2cccc3c2C(=O)N(C2CCC(=O)NC2=O)C3=O)c1)[C@H]1CC[C@@H](c2ccnc3ccc(F)cc32)CC1` (some centres not stated): 8%.
Regarding `C[C@@H](C(=O)Nc1ccc(OCCCCCCCCCCOc2cccc3c2C(=O)N(C2CCC(=O)NC2=O)C3=O)cc1)[C@H]1CC[C@@H](c2ccnc3ccc(F)cc32)CC1` (some centres not stated), the Activity was found to be 0%.
The same measure for `C[C@@H](C(=O)Nc1ccc(Cl)c(OCCCCCCCCCNC(=O)COc2cccc3c2C(=O)N(C2CCC(=O)NC2=O)C3=O)c1)[C@H]1CC[C@@H](c2ccnc3ccc(F)cc32)CC1` (some centres not stated): 0%; for `C[C@@H](C(=O)Nc1ccc(Cl)c(OCCOCCOc2cccc3c2C(=O)N(C2CCC(=O)NC2=O)C3=O)c1)[C@H]1CC[C@@H](c2ccnc3ccc(F)cc32)CC1` (some centres not stated): 6%; for `C[C@@H](C(=O)Nc1ccc(OC2CCN(C(=O)CCOCCOc3cccc4c3C(=O)N(C3CCC(=O)NC3=O)C4=O)CC2)cc1)[C@H]1CC[C@@H](c2ccnc3ccc(F)cc32)CC1` (some centres not stated): 45%.
The same measure for `C[C@@H](C(=O)Nc1ccc(Cl)c(OCCOCCOCCOCCOc2cccc3c2C(=O)N(C2CCC(=O)NC2=O)C3=O)c1)[C@H]1CC[C@@H](c2ccnc3ccc(F)cc32)CC1` (some centres not stated): 13%; for `C[C@@H](C(=O)Nc1ccc(OCCOCCOCCOCCOc2cccc3c2C(=O)N(C2CCC(=O)NC2=O)C3=O)cc1)[C@H]1CC[C@@H](c2ccnc3ccc(F)cc32)CC1` (some centres not stated): 0%; for `C[C@@H](C(=O)Nc1ccc(Cl)c(OCCOCCOCCOCCOCCOc2cccc3c2C(=O)N(C2CCC(=O)NC2=O)C3=O)c1)[C@H]1CC[C@@H](c2ccnc3ccc(F)cc32)CC1` (some centres not stated): 0%.
With `C[C@@H](C(=O)Nc1ccc(OC2CN(C(=O)CCOCCOCCNC(=O)COc3cccc4c3C(=O)N(C3CCC(=O)NC3=O)C4=O)C2)cc1)[C@H]1CC[C@@H](c2ccnc3ccc(F)cc32)CC1` (some centres not stated) the figure was 9%; with `C[C@@H](C(=O)Nc1ccc(Cl)c(OCCOCCOCCNC(=O)COc2cccc3c2C(=O)N(C2CCC(=O)NC2=O)C3=O)c1)[C@H]1CC[C@@H](c2ccnc3ccc(F)cc32)CC1` (some centres not stated), 40%.
For the compound `C[C@@H](C(=O)Nc1ccc(OCCOCCOCCOCCOCCNC(=O)COc2cccc3c2C(=O)N(C2CCC(=O)NC2=O)C3=O)cc1)[C@H]1CC[C@@H](c2ccnc3ccc(F)cc32)CC1` (some centres not stated), the Activity is 0%.
The same measure for `C[C@@H](C(=O)Nc1ccc(Cl)c(OCCOCCOCCOCCNc2cccc3c2C(=O)N(C2CCC(=O)NC2=O)C3=O)c1)[C@H]1CC[C@@H](c2ccnc3ccc(F)cc32)CC1` (some centres not stated): 0%; for `C[C@@H](C(=O)Nc1ccc(OC2CCN(C(=O)CCOCCNc3cccc4c3C(=O)N(C3CCC(=O)NC3=O)C4=O)CC2)cc1)[C@H]1CC[C@@H](c2ccnc3ccc(F)cc32)CC1` (some centres not stated): 33%; for `C[C@@H](C(=O)Nc1ccc(OCCCCCCCCCCNC(=O)COc2cccc3c2C(=O)N(C2CCC(=O)NC2=O)C3=O)cc1)[C@H]1CC[C@@H](c2ccnc3ccc(F)cc32)CC1` (some centres not stated): 0%.
With `C[C@@H](C(=O)Nc1ccc(OC2CN(C(=O)CCOCCOCCNc3cccc4c3C(=O)N(C3CCC(=O)NC3=O)C4=O)C2)cc1)[C@H]1CC[C@@H](c2ccnc3ccc(F)cc32)CC1` (some centres not stated) the figure was 94%.
The same measure for `C[C@@H](C(=O)Nc1ccc(Cl)c(OCCCCCCNc2cccc3c2C(=O)N(C2CCC(=O)NC2=O)C3=O)c1)[C@H]1CC[C@@H](c2ccnc3ccc(F)cc32)CC1` (some centres not stated): 0%; for `C[C@@H](C(=O)Nc1ccc(Cl)c(OCCCNc2cccc3c2C(=O)N(C2CCC(=O)NC2=O)C3=O)c1)[C@H]1CC[C@@H](c2ccnc3ccc(F)cc32)CC1` (some centres not stated): 36%.
Consider `C[C@@H](C(=O)Nc1ccc(OCCOCCOCCOCCOCCNc2cccc3c2C(=O)N(C2CCC(=O)NC2=O)C3=O)cc1)[C@H]1CC[C@@H](c2ccnc3ccc(F)cc32)CC1` (some centres not stated), for which the Activity was 0%.
